Data: ChEMBL document CHEMBL2380224, “Fragment-based ligand design of novel potent inhibitors of tankyrases” (J Med Chem, 2013)

Legend:
[1] = biological target: T1, Protein mono-ADP-ribosyltransferase PARP3 (Homo sapiens, UniProt Q9Y6F1); test: Inhibition of PARP3 (unknown origin)
T1 sequence (Q9Y6F1 whole entry): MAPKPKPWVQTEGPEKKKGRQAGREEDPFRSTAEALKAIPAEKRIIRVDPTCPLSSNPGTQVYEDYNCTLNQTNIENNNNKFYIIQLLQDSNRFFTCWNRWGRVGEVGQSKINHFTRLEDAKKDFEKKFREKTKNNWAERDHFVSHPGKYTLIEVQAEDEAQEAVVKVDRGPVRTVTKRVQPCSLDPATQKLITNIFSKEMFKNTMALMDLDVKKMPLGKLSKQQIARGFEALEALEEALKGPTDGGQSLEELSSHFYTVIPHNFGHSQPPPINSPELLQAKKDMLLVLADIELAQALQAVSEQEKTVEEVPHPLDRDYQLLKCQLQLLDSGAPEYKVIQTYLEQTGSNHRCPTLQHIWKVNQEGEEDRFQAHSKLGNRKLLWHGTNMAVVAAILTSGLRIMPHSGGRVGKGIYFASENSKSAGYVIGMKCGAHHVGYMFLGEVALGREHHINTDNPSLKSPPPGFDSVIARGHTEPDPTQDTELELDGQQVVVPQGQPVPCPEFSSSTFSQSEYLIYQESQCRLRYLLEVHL

[2] = biological target: T2, Protein mono-ADP-ribosyltransferase TIPARP (Homo sapiens) (UniProt Q7Z3E1); test: Inhibition of PARP7 (unknown origin) at 10 uM relative to control
T2 sequence (whole entry): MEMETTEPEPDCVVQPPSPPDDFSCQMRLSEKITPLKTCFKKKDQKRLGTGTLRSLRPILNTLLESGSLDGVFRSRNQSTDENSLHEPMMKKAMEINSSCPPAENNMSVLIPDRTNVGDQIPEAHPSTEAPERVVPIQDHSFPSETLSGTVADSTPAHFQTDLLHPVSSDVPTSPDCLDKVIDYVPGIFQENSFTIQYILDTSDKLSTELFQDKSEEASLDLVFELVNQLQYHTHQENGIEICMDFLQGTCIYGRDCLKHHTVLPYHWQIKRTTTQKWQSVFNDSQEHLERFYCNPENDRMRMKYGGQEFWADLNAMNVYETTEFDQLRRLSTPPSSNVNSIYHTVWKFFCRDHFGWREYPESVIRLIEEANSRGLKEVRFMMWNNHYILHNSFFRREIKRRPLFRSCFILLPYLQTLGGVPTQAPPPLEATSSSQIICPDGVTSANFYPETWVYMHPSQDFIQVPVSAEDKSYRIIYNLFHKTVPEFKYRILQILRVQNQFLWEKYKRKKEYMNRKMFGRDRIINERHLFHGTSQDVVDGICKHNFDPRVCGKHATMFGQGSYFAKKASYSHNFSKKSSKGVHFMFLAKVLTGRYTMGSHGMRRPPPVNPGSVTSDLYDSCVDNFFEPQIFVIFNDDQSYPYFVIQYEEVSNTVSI

Homo sapiens [3] = organism: Homo sapiens; test: Selectivity ratio of IC50 for PARP3 (unknown origin) to IC50 for TNKS2 PARP domain (947 to 1162) (unknown origin)
[4] = biological target: T3, Poly [ADP-ribose] polymerase tankyrase-2 (Homo sapiens) (UniProt Q9H2K2); test: Binding affinity to TNKS2 PARP domain (947 to 1162) (unknown origin) expressed in Escherichia coli BL21(DE3) assessed as thermal stabilization at 125 uM by differential scanning flourimetric analysis
T3 sequence (whole entry): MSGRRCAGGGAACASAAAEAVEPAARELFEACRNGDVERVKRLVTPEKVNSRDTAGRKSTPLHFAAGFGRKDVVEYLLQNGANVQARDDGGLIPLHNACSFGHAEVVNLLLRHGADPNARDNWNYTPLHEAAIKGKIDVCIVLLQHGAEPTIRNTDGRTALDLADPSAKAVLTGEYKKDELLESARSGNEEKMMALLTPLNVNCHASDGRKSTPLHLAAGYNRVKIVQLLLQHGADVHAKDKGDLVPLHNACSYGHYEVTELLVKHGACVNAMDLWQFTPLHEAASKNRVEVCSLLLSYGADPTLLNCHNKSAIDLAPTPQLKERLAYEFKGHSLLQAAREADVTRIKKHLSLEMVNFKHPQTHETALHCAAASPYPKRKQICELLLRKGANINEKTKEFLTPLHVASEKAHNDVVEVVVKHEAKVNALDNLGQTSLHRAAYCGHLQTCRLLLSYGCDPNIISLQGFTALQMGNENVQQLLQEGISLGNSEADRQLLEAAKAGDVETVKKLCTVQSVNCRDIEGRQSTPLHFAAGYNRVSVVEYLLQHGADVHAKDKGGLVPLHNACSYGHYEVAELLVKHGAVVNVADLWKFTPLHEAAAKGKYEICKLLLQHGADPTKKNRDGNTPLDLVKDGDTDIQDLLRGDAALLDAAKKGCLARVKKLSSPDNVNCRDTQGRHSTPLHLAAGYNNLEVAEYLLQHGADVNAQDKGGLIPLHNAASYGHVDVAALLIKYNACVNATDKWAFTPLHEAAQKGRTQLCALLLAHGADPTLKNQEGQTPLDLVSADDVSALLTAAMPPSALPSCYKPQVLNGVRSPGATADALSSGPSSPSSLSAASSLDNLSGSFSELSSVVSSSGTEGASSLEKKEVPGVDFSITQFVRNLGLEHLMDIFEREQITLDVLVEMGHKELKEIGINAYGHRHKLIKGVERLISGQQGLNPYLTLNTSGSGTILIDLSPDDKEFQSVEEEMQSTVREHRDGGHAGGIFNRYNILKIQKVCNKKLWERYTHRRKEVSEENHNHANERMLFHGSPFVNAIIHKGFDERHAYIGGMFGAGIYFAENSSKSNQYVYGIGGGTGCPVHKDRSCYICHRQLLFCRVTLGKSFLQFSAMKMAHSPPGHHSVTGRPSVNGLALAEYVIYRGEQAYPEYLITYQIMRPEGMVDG
In short: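 DSF dose−response. TNKS2 at 0.2 mg/mL with SYPRO Orange (5×). Compounds were serially diluted in 100% DMSO at 50× the assay concentration. Chymotrypsin (1/100 TNKS2 mass equivalents) was added to the protein–dye mix just before the run. Scanned 25−80 °C at about 2 °C/min, ex 490/em 575 nm, and Tm shift was taken against the DMSO control.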

[5] = biological target: Poly [ADP-ribose] polymerase 1 (Homo sapiens, UniProt P09874); test: Inhibition of PARP1 (unknown origin)
Homo sapiens [6] = organism: Homo sapiens; test: Selectivity ratio of IC50 for PARP1 (unknown origin) to IC50 for TNKS2 PARP domain (947 to 1162) (unknown origin)

Poly [ADP-ribose] polymerase 1, sequence (P09874 whole entry, the tested form may be a part): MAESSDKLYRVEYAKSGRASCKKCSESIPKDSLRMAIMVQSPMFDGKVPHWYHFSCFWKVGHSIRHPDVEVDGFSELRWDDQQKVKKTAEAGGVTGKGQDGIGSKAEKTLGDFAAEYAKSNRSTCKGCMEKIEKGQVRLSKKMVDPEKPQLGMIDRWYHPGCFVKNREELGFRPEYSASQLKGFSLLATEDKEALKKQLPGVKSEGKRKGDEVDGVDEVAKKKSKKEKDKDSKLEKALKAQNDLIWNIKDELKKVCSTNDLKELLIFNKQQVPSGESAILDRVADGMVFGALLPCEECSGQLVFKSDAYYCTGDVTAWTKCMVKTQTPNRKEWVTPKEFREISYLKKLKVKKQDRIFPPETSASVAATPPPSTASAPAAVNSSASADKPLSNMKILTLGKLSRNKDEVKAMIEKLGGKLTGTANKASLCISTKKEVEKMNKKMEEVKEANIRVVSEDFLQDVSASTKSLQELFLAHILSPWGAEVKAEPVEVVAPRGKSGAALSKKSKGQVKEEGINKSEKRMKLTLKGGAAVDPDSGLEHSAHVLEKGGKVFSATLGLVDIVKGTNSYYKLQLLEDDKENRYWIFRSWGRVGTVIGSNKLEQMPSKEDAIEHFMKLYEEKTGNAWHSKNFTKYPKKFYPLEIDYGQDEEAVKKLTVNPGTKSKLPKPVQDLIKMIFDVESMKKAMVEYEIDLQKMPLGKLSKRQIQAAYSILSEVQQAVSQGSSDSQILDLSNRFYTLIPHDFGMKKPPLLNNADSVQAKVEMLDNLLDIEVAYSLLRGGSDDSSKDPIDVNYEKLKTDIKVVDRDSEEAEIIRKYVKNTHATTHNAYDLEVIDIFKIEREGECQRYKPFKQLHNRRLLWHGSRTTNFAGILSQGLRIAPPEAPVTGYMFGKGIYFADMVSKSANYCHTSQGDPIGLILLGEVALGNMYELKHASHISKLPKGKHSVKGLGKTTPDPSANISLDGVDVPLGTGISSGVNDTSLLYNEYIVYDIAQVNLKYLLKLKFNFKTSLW

Question: Which results are given for `Cc1cc(=O)[nH]c2cc(-c3ccccc3F)ccc12`?
Answer: IC50 [1]: > 10 µM; inhibition [2]: 37%; Ratio IC50 (Homo sapiens [3]): > 100; ΔTm [4]: 5.1 °C; IC50 [5]: > 10 µM; Ratio IC50 (Homo sapiens [6]): > 100
